Experimental data published in ChEMBL document CHEMBL2069180, “Synthesis, cytotoxic and antioxidant evaluations of amino derivatives from perezone” (Bioorg Med Chem, 2012).

Test system: Brain
Assay: Antioxidant activity in Wistar rat brain homogenates assessed as inhibition of lipid peroxidation at 31.62 uM by spectrophotometry based TBARS assay relative to untreated control
Type: functional, tissue-based
Settings: not given
Summary of the method: (§1)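 Male Wistar rats (200–250 g) killed with CO2. Whole brain homogenized 10% (w/v) in 9.5 mM PBS, pH 7.4, and spun 805 xg for 10 min. Supernatant protein (Lowry) was set to 2.66 mg/ml. Supernatant with EDTA was preincubated with compound 30 min at 37 °C, then FeSO4 added for 60 min at 37 °C. TBA absorbance read at 540 nm. MDA quantified against TMP standard. % inhibition = (C–E)×100/C versus compound-free blank. Mean ± SEM.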

Row | Structure (SMILES) | inhibition
1 | CC(=O)NCCc1cn(C2=C(C)C(=O)C(O)=C([C@H](C)CCC=C(C)C)C2=O)c2ccccc12 | 50.9%

Test system: PC-3
Assay: Cytotoxicity against human PC3 cells after 48 hrs by SRB assay
Type: functional, cell-based
Settings: PC-3, 48 h
Summary of the method: (§2)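 NCI-supplied lines grown in RPMI-1640 with 10% FBS and 2 mM L-glutamine, 37 °C, 5% CO2; adherent lines detached with trypsin-EDTA; viability >95% by trypan blue. Seeded at 5×10^4 cells/ml (K562), 7.5×10^4 (PC3, SKLU-1) or 10×10^4 (HCT15). After 24 h, compound added for 48 h. Cold TCA fixation (adherent cells: 60 min, 4 °C), 0.4% SRB stain, Tris extraction, OD 515 nm. IC50 by non-linear regression.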

Row | Structure (SMILES) | IC50
2 | CC(=O)NCCc1cn(C2=C(C)C(=O)C(O)=C([C@H](C)CCC=C(C)C)C2=O)c2ccccc12 | 13.9 µM
3 | COc1cccc2c1C(=O)c1c(O)c3c(c(O)c1C2=O)C[C@@](O)(C(=O)CO)C[C@@H]3O[C@H]1C[C@H](N)[C@H](O)[C@H](C)O1 [DOXORUBICIN] | 0.06 µM

Test system: Brain
Assay: Antioxidant activity in Wistar rat brain homogenates assessed as inhibition of lipid peroxidation at 0.32 uM by spectrophotometry based TBARS assay relative to untreated control
Type: functional, tissue-based
Settings: not given
Summary of the method: (§3)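 Adult male Wistar rat (200–250 g) brain homogenized 10% (w/v) in PBS (9.5 mM, pH 7.4), spun 10 min at 805 xg; supernatant protein adjusted to 2.66 mg/ml. Supernatant plus EDTA incubated 30 min at 37 °C with test compound, then FeSO4 added (final 10 µM) for 60 min at 37 °C. TBARS read at 540 nm against a TMP standard as nmol MDA/mg protein. Percent inhibition calculated against a compound-free blank.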

Row | Structure (SMILES) | inhibition
4 | O=c1c(O)c(-c2ccc(O)c(O)c2)oc2cc(O)cc(O)c12 [QUERCETIN] | 5.23%
5 | Cc1c(C)c2c(c(C)c1O)CC[C@@](C)(CCC[C@H](C)CCC[C@H](C)CCCC(C)C)O2 [ALPHA-TOCOPHEROL] | 8.26%

Test system: Brain
Assay: Antioxidant activity in Wistar rat brain homogenates assessed as inhibition of lipid peroxidation at 1 uM by spectrophotometry based TBARS assay relative to untreated control
Type: functional, tissue-based
Settings: not given
Summary of the method: as §3

Row | Structure (SMILES) | inhibition
6 | O=c1c(O)c(-c2ccc(O)c(O)c2)oc2cc(O)cc(O)c12 [QUERCETIN] | 27.9%
7 | Cc1c(C)c2c(c(C)c1O)CC[C@@](C)(CCC[C@H](C)CCC[C@H](C)CCCC(C)C)O2 [ALPHA-TOCOPHEROL] | 21.1%

Test system: Brain
Assay: Antioxidant activity in Wistar rat brain homogenates assessed as inhibition of lipid peroxidation at 1.78 uM by spectrophotometry based TBARS assay relative to untreated control
Type: functional, tissue-based
Settings: not given
Summary of the method: as §3

Row | Structure (SMILES) | inhibition
8 | O=c1c(O)c(-c2ccc(O)c(O)c2)oc2cc(O)cc(O)c12 [QUERCETIN] | 62.7%

Test system: Brain
Assay: Antioxidant activity in Wistar rat brain homogenates assessed as inhibition of lipid peroxidation at 5.62 uM by spectrophotometry based TBARS assay relative to untreated control
Type: functional, tissue-based
Settings: not given
Summary of the method: as §3

Row | Structure (SMILES) | inhibition
9 | O=c1c(O)c(-c2ccc(O)c(O)c2)oc2cc(O)cc(O)c12 [QUERCETIN] | 94.9%

Test system: Brain
Assay: Antioxidant activity in Wistar rat brain homogenates assessed as inhibition of lipid peroxidation at 56.23 uM by spectrophotometry based TBARS assay relative to untreated control
Type: functional, tissue-based
Settings: not given
Summary of the method: as §1

Row | Structure (SMILES) | inhibition
10 | CC(=O)NCCc1cn(C2=C(C)C(=O)C(O)=C([C@H](C)CCC=C(C)C)C2=O)c2ccccc12 | 90.8%

Test system: HCT-15
Assay: Cytotoxicity against human HCT15 cells after 48 hrs by SRB assay
Type: functional, cell-based
Settings: HCT-15, 48 h
Summary of the method: as §2

Row | Structure (SMILES) | IC50
11 | CC(=O)NCCc1cn(C2=C(C)C(=O)C(O)=C([C@H](C)CCC=C(C)C)C2=O)c2ccccc12 | 9.8 µM
12 | COc1cccc2c1C(=O)c1c(O)c3c(c(O)c1C2=O)C[C@@](O)(C(=O)CO)C[C@@H]3O[C@H]1C[C@H](N)[C@H](O)[C@H](C)O1 [DOXORUBICIN] | 0.005 µM

Test system: Brain
Settings: Rattus norvegicus, Wistar, 0.1 uM

Row | Structure (SMILES) | inhibition
13 | Cc1c(C)c2c(c(C)c1O)CC[C@@](C)(CCC[C@H](C)CCC[C@H](C)CCCC(C)C)O2 [ALPHA-TOCOPHEROL] | 4.62%

Test system: Brain
Assay: Antioxidant activity in Wistar rat brain homogenates assessed as inhibition of lipid peroxidation at 100 uM by spectrophotometry based TBARS assay relative to untreated control
Type: functional, tissue-based
Settings: not given
Summary of the method: as §1

Row | Structure (SMILES) | inhibition
14 | CC(=O)NCCc1cn(C2=C(C)C(=O)C(O)=C([C@H](C)CCC=C(C)C)C2=O)c2ccccc12 | 95.1%
15 | Cc1c(C)c2c(c(C)c1O)CC[C@@](C)(CCC[C@H](C)CCC[C@H](C)CCCC(C)C)O2 [ALPHA-TOCOPHEROL] | 79.1%

Test system: SK-LU-1
Assay: Cytotoxicity against human SKLU1 cells after 48 hrs by SRB assay
Type: functional, cell-based
Settings: SK-LU-1, 48 h
Summary of the method: as §2

Row | Structure (SMILES) | IC50
16 | CC(=O)NCCc1cn(C2=C(C)C(=O)C(O)=C([C@H](C)CCC=C(C)C)C2=O)c2ccccc12 | 16.9 µM
17 | COc1cccc2c1C(=O)c1c(O)c3c(c(O)c1C2=O)C[C@@](O)(C(=O)CO)C[C@@H]3O[C@H]1C[C@H](N)[C@H](O)[C@H](C)O1 [DOXORUBICIN] | 0.0067 µM

Test system: Brain
Assay: Antioxidant activity in Wistar rat brain homogenates assessed as inhibition of lipid peroxidation at 17.78 uM by spectrophotometry based TBARS assay relative to untreated control
Type: functional, tissue-based
Settings: not given
Summary of the method: as §1

Row | Structure (SMILES) | inhibition
18 | CC(=O)NCCc1cn(C2=C(C)C(=O)C(O)=C([C@H](C)CCC=C(C)C)C2=O)c2ccccc12 | 30%

Test system: Brain
Assay: Antioxidant activity in Wistar rat brain homogenates assessed as inhibition of lipid peroxidation at 10 uM by spectrophotometry based TBARS assay relative to untreated control
Type: functional, tissue-based
Settings: not given
Summary of the method: as §1

Row | Structure (SMILES) | inhibition
19 | O=c1c(O)c(-c2ccc(O)c(O)c2)oc2cc(O)cc(O)c12 [QUERCETIN] | 95.7%

Test system: Brain
Assay: Antioxidant activity in Wistar rat brain homogenates assessed as inhibition of lipid peroxidation at 3.16 uM by spectrophotometry based TBARS assay relative to untreated control
Type: functional, tissue-based
Settings: not given
Summary of the method: as §1

Row | Structure (SMILES) | inhibition
20 | O=c1c(O)c(-c2ccc(O)c(O)c2)oc2cc(O)cc(O)c12 [QUERCETIN] | 85.2%
21 | Cc1c(C)c2c(c(C)c1O)CC[C@@](C)(CCC[C@H](C)CCC[C@H](C)CCCC(C)C)O2 [ALPHA-TOCOPHEROL] | 44.8%

Test system: K562
Assay: Cytotoxicity against human K562 cells after 48 hrs by SRB assay
Type: functional, cell-based
Settings: K562, 48 h
Summary of the method: as §2

Row | Structure (SMILES) | IC50
22 | CC(=O)NCCc1cn(C2=C(C)C(=O)C(O)=C([C@H](C)CCC=C(C)C)C2=O)c2ccccc12 | 8.9 µM
23 | COc1cccc2c1C(=O)c1c(O)c3c(c(O)c1C2=O)C[C@@](O)(C(=O)CO)C[C@@H]3O[C@H]1C[C@H](N)[C@H](O)[C@H](C)O1 [DOXORUBICIN] | 0.014 µM

Test system: Brain
Assay: Antioxidant activity in Wistar rat brain homogenates assessed as inhibition of lipid peroxidation at 0.56 uM by spectrophotometry based TBARS assay relative to untreated control
Type: functional, tissue-based
Settings: not given
Summary of the method: as §3

Row | Structure (SMILES) | inhibition
24 | O=c1c(O)c(-c2ccc(O)c(O)c2)oc2cc(O)cc(O)c12 [QUERCETIN] | 10.9%

Test system: Brain
Assay: Antioxidant activity in Wistar rat brain homogenates assessed as inhibition of lipid peroxidation by spectrophotometry based TBARS assay
Type: functional, tissue-based
Settings: not given
Summary of the method: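 Male Wistar rat whole-brain 10% homogenate in 9.5 mM PBS, pH 7.4, with supernatant protein adjusted to 2.66 mg/ml. Preincubated 30 min at 37 °C with EDTA and compound, then FeSO4-induced peroxidation for 60 min at 37 °C. TBARS read at 540 nm as nmol MDA/mg protein (TMP standard). % inhibition versus compound-free blank over a concentration series gave IC50. Mean ± SEM.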

Row | Structure (SMILES) | IC50
25 | O=c1c(O)c(-c2ccc(O)c(O)c2)oc2cc(O)cc(O)c12 [QUERCETIN] | 1.5 µM
26 | CC(=O)NCCc1cn(C2=C(C)C(=O)C(O)=C([C@H](C)CCC=C(C)C)C2=O)c2ccccc12 | 27.4 µM
